According to ChEMBL document CHEMBL3585292, “Anti-dormant mycobacterial activity and target analysis of nybomycin produced by a marine-derived Streptomyces sp” (2015):
In brackets after ≈: the same amount, converted by molar mass.

Columns and labels:
[1] = tested on: Mycobacterium tuberculosis; test: Antibacterial activity against Mycobacterium bovis BCG under aerobic condition after 7 days by MTT assay; assay type: functional; conditions: variant bovis BCG, 168 h
In short: (§1)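 MTT microdilution. Mid-log bacilli in 7H9 with 10% OADC, 0.5% glycerol, 0.05% Tween 80, seeded at 1 × 10⁴ CFU/0.1 mL (M. smegmatis) or 1 × 10⁵ CFU/0.1 mL (BCG, M. tuberculosis), then serially diluted sample added. Aerobic incubation at 37 °C; hypoxic incubation at 37 °C under N2 with 0.2% O2. MTT (0.5 mg/mL, 50 µL) added for 12 h more, OD560 read to give MIC.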

[2] = tested on: Mycobacterium tuberculosis; test: Antibacterial activity against Mycobacterium bovis BCG under hypoxic condition after 14 days by MTT assay; assay type: functional; conditions: variant bovis BCG, 336 h; in short: as §1

Structure (SMILES)	MIC [1] [mg/L]	MIC [2] [mg/L]
COC(=O)CCCc1cn(CCOCCOCCOCCOCCOCCOCCOCCOCCOCCOCCNC(=O)CCCC[C@@H]2SC[C@@H]3NC(=O)N[C@@H]32)nn1	> 200	> 200
Cc1cc(=O)n2c3c(c4c(cc13)c(CO)cc(=O)n4C)OC2	1 (≈ 3.35 µM)	1 (≈ 3.35 µM)
NNC(=O)c1ccncc1 [ISONIAZID]	0.05 (≈ 0.365 µM)	> 100
Cc1cc(=O)n2c3c(c4c(cc13)c(COC(=O)CCCc1cn(CCOCCOCCOCCOCCOCCOCCOCCOCCOCCOCCNC(=O)CCCC[C@@H]3SC[C@@H]5NC(=O)N[C@@H]53)nn1)cc(=O)n4C)OC2	12.5 (≈ 10.9 µM)	6.25 (≈ 5.46 µM)
